The term Km denotes the concentration of substrate that gives half-maximal velocity. Broadly, the Vmax is the top rate of the reaction or transport when substrate is in excess.

Substrate in data set [1]: CN(C)CCOc1ccc(/C(=C(/CCCl)c2ccccc2)c2ccc(O)cc2)cc1
As to the kind of experiment: Activity of human SULT1E1 expressed in escherichia coli assessed as enzyme-mediated 4-(4-chloro-1-(4-(2-(dimethylamino)ethoxy)phenyl)-2-phenylbut-1-enyl)phenyl hydrogen sulfate formation after 15 mins by Michaelis-Menten equation in presence of 20 uM PAPS. The class given is ADME. The essentials:
(§1)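 Purified E. coli-expressed human enzyme (DEAE-Sepharose, ~80% pure; activity per total protein) incubated with 0.1–30 µM 4-OH-TOR, 20 µM PAPS, 50 mM potassium phosphate pH 6.2, 15 min at 37 °C. Reaction started with enzyme, stopped with acetonitrile:acetic acid (96:4). Sulfate quantified by radio-HPLC. Triplicate runs, corrected with a no-substrate control. Low substrate range chosen to limit substrate inhibition.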

Substrate in data set [2]: CN(C)CCOc1ccc(/C(=C(/CCCl)c2ccccc2)c2ccc(O)cc2)cc1
As to the kind of experiment: Activity of human SULT1A1 expressed in escherichia coli assessed as enzyme-mediated 4-(4-chloro-1-(4-(2-(dimethylamino)ethoxy)phenyl)-2-phenylbut-1-enyl)phenyl hydrogen sulfate formation after 15 mins by Michaelis-Menten equation in presence of 20 uM PAPS. The class given is ADME. The method, boiled down:
as §1

B1: Sulfotransferase 1E1 (Homo sapiens) (protein)
chain: MNSELDYYEKFEEVHGILMYKDFVKYWDNVEAFQARPDDLVIATYPKSGTTWVSEIVYMIYKEGDVEKCKEDVIFNRIPFLECRKENLMNGVKQLDEMNSPRIVKTHLPPELLPASFWEKDCKIIYLCRNAKDVAVSFYYFFLMVAGHPNPGSFPEFVEKFMQGQVPYGSWYKHVKSWWEKGKSPRVLFLFYEDLKEDIRKEVIKLIHFLERKPSEELVDRIIHHTSFQEMKNNPSTNYTTLPDEIMNQKLSPFMRKGITGDWKNHFTVALNEKFDKHYEQQMKESTLKFRTEI
B1: in data set [1], the Km is 6.4 µM and the Vmax amounted to 0.0055 µmol/min.

B2: Sulfotransferase 1A1 (Homo sapiens) (protein)
chain: MELIQDTSRPPLEYVKGVPLIKYFAEALGPLQSFQARPDDLLISTYPKSGTTWVSQILDMIYQGGDLEKCHRAPIFMRVPFLEFKAPGIPSGMETLKDTPAPRLLKTHLPLALLPQTLLDQKVKVVYVARNAKDVAVSYYHFYHMAKVHPEPGTWDSFLEKFMVGEVSYGSWYQHVQEWWELSRTHPVLYLFYEDMKENPKREIQKILEFVGRSLPEETVDFVVQHTSFKEMKKNPMTNYTTVPQEFMDHSISPFMRKGMAGDWKTTFTVAQNERFDADYAEKMAGCSLSFRSEL
Consider B2, for which, in data set [2], the Km was found to be 2.6 µM and the Vmax was 0.0085 µmol/min.
